Laboratory results published in ChEMBL document CHEMBL2203151, “Cytotoxic alkaloids from the whole plants of Zephyranthes candida” (J Nat Prod, 2012).

What was measured:
[1] = test system: HT-29; assay: Cytotoxicity against human HT-29 cells after 48 hrs by MTT assay; format: functional, cell-based; conditions: HT-29, 48 h
[2] = test system: HepG2; assay: Cytotoxicity against human HepG2 cells after 48 hrs by MTT assay; format: functional, cell-based; conditions: HepG2, 48 h
[3] = test system: K562; assay: Cytotoxicity against human K562 cells after 48 hrs by MTT assay; format: functional, cell-based; conditions: K562, 48 h
[4] = test system: HL-60; assay: Cytotoxicity against human HL60 cells after 48 hrs by MTT assay; format: functional, cell-based; conditions: HL-60, 48 h
[5] = test system: A549; assay: Cytotoxicity against human A549 cells after 48 hrs by MTT assay; format: functional, cell-based; conditions: A549, 48 h
[6] = Cytotoxicity against human BEAS2B cells after 48 hrs by MTT assay; format: cell-based; conditions: BEAS-2B
Outline: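 Beas-2B immortalized, non-cancerous bronchial epithelial cells grown in RPMI-1640 or DMEM with 10% FBS, 5% CO2, 37°C. Cells were seeded and allowed to adhere 12 h before compound addition, then exposed for 48 h. DMSO negative and cisplatin positive controls were included. Viability was measured by MTT absorbance at 595 nm, and IC50 was calculated by the Reed–Muench method.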

[7] = Selectivity index, ratio of IC50 for human BEAS2B cells to IC50 for human HL60 cells; format: functional
[8] = test system: K562; assay: Selectivity index, ratio of IC50 for human BEAS2B cells to IC50 for human K562 cells; format: functional
[9] = test system: HepG2; assay: Selectivity index, ratio of IC50 for human BEAS2B cells to IC50 for human HepG2 cells; format: functional
[10] = test system: HT-29; assay: Selectivity index, ratio of IC50 for human BEAS2B cells to IC50 for human HT-29 cells; format: functional
[11] = test system: A549; assay: Selectivity index, ratio of IC50 for human BEAS2B cells to IC50 for human A549 cells; format: functional

CN1Cc2cc3c(cc2-c2ccccc21)OCO3
IC50 [1]: > 10 µM
IC50 [2]: > 10 µM
IC50 [3]: > 10 µM
IC50 [4]: > 10 µM
IC50 [5]: > 10 µM

O=c1c2cc3c(cc2c2ccccc2n1CCc1ccccc1)OCO3
IC50 [1]: 2.3 µM
IC50 [2]: 1.4 µM
IC50 [6]: 7.3 µM
Ratio IC50 [7]: 9
Ratio IC50 [8]: 10
Ratio IC50 [9]: 5.2
Ratio IC50 [10]: 3.2
Ratio IC50 [11]: 0.56
IC50 [3]: 0.7 µM
IC50 [4]: 0.81 µM
IC50 [5]: 13 µM

CO[C@@H]1C=C[C@@]23c4cc5c(cc4CN(C[C@@H]2O)[C@H]3C1)OCO5 [(+)-HAEMANTHAMINE]
IC50 [1]: 2.1 µM
IC50 [2]: 4.8 µM
IC50 [3]: 2.5 µM
IC50 [4]: 1.4 µM
IC50 [5]: 2.5 µM

CO[C@H]1C=C[C@@]23c4cc5c(cc4CN(C)[C@@H]2C(=O)N(C)[C@H]3C1)OCO5 (relative stereo)
IC50 [1]: > 10 µM
IC50 [2]: > 10 µM
IC50 [3]: > 10 µM
IC50 [4]: > 10 µM
IC50 [5]: > 10 µM

c1ccc2c(c1)ncc1cc3c(cc12)OCO3 [TRISPHAERIDINE]
IC50 [1]: > 10 µM
IC50 [2]: > 10 µM
IC50 [3]: > 10 µM
IC50 [4]: > 10 µM
IC50 [5]: > 10 µM

O[C@H]1[C@H]2c3cc4c(cc3CN3CCC(=C[C@@H]1O)[C@H]23)OCO4 [LYCORINE]
IC50 [1]: 3.2 µM
IC50 [2]: 3.7 µM
IC50 [6]: 4.9 µM
IC50 [3]: 2.3 µM
IC50 [4]: 1.6 µM
IC50 [5]: 1.9 µM

CO[C@@H]1C=C[C@@]23c4cc5c(cc4C(=O)O[C@H]2CN(C)[C@H]3C1)OCO5
IC50 [1]: > 10 µM
IC50 [2]: > 10 µM
IC50 [3]: > 10 µM
IC50 [4]: > 10 µM
IC50 [5]: > 10 µM

CCOC(=O)CCCn1c(=O)c2cc3c(cc2c2ccccc21)OCO3
IC50 [1]: > 10 µM
IC50 [2]: > 10 µM
IC50 [6]: 36 µM
IC50 [3]: > 10 µM
IC50 [4]: > 10 µM
IC50 [5]: > 10 µM

CO[C@@H]1C=C[C@@]23c4cc5c(cc4CO[C@]2(O)CN(C)[C@H]3C1)OCO5 [TAZETTINE]
IC50 [1]: > 10 µM
IC50 [2]: > 10 µM
IC50 [3]: > 10 µM
IC50 [4]: > 10 µM
IC50 [5]: > 10 µM

C/C=C/C=C/C(=O)N1C[C@H](C)NC[C@H]1C [NIGRAGILLIN]
IC50 [1]: > 10 µM
IC50 [2]: > 10 µM
IC50 [3]: > 10 µM
IC50 [4]: > 10 µM
IC50 [5]: > 10 µM

COc1cc2c(c(OC)c1OC)[C@@H](OC)O[C@@H]1CC=C3CCN(C)[C@H]3[C@H]21
IC50 [1]: > 10 µM
IC50 [2]: > 10 µM
IC50 [3]: > 10 µM
IC50 [4]: > 10 µM
IC50 [5]: > 10 µM

CO[C@@H]1C=C[C@@]23c4cc5c(cc4C(O)[N+](C)(C[C@@H]2O)[C@H]3C1)OCO5.[Cl-] (mixture of isomers)
IC50 [1]: 1.2 µM
IC50 [2]: 1.5 µM
IC50 [6]: 3.7 µM
Ratio IC50 [7]: 4.1
Ratio IC50 [8]: 3.7
Ratio IC50 [9]: 2.5
Ratio IC50 [10]: 3.1
Ratio IC50 [11]: 3.4
IC50 [3]: 1 µM
IC50 [4]: 0.91 µM
IC50 [5]: 1.1 µM

CC(C)CCn1c(=O)c2cc3c(cc2c2ccccc21)OCO3
IC50 [1]: > 10 µM
IC50 [2]: > 10 µM
IC50 [3]: > 10 µM
IC50 [4]: > 10 µM
IC50 [5]: > 10 µM

Cn1c(=O)c2cc3c(cc2c2ccccc21)OCO3
IC50 [1]: > 10 µM
IC50 [2]: > 10 µM
IC50 [3]: > 10 µM
IC50 [4]: > 10 µM
IC50 [5]: > 10 µM

CCOC(=O)CCn1c(=O)c2cc3c(cc2c2ccccc21)OCO3
IC50 [1]: > 10 µM
IC50 [2]: > 10 µM
IC50 [6]: > 40 µM
IC50 [3]: > 10 µM
IC50 [4]: > 10 µM
IC50 [5]: > 10 µM
